The source made the active and inactive calls. The rule behind the calls is not given here. Where a SMILES comes first, the peptide text is derived from it. [ ]: non-standard residue; d: D form. The star is where a group is joined. Tyr(Nα,Nα-allyl2) = C=CCN(CC=C)[C@@H](Cc1ccc(O)cc1)C(=O)*; Aib = CC(C)(N)C(=O)O
Each compound was assayed against T1, Delta-type opioid receptor (Homo sapiens, UniProt P41143) (assay: Inverse agonist activity at human cloned delta opioid receptor expressed in CHO cells assessed as […] [35S]GTP-gamma-S binding in presence of 1 uM GDP relative to control).
Format: functional, cell-based
Parameters: scale not given: the % may be the effect or the level left

T1 sequence (P41143 whole entry): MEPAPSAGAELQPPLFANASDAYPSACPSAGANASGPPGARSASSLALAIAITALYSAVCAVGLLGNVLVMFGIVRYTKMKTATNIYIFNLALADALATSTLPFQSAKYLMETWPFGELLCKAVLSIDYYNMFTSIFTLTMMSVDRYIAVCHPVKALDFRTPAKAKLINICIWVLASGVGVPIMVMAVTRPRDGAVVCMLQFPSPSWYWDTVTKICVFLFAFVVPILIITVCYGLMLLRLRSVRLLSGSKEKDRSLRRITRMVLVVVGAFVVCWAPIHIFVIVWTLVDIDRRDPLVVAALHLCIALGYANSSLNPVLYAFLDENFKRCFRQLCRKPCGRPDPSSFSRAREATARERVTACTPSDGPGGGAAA

SMILES | Activity [%]
C[C@H]1CN(CCCc2ccccc2)[C@@H]2C[C@@H](NC(=O)C3(c4cccc5ccccc45)CCCC3)C[C@@]1(c1cccc(O)c1)C2 | 46
CCC(CC)(C(=O)N[C@@H]1C[C@@H]2C[C@](c3cccc(O)c3)(C1)[C@@H](C)CN2CCCc1ccccc1)c1ccccc1 | 61
C=CCN(CC=C)[C@@H](Cc1ccc(O)cc1)C(=O)NC(C)(C)C(=O)NC(C)(C)C(=O)N[C@@H](Cc1ccccc1)C(=O)N[C@@H](CC(C)C)C(=O)O ({Tyr(Nα,Nα-allyl2)}-[Aib][Aib]FL-OH) | 75

Continued, values first:

Activity [%] | SMILES
70 | CC1CN(CCCc2ccccc2)[C@@H]2C[C@@H](NC(=O)C3(c4ccccc4)CCCC3)C[C@@]1(c1cccc(O)c1)C2 (single isomer, unassigned; (+))
78 | C[C@@H](C(=O)N[C@@H]1C[C@@H]2C[C@](c3cccc(O)c3)(C1)[C@@H](C)CN2CCCc1ccccc1)c1ccccc1

These compounds were tested against Mu-type opioid receptor (Homo sapiens) (UniProt P35372) (assay: Antagonist activity at human cloned mu opioid receptor expressed in CHO cells assessed as inhibition of DAMGO-stimulated [35S]GTP-gamma-S binding in presence of 10 uM GDP).
Format: functional, cell-based
In short: (§1)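 Membranes of CHO cells expressing cloned human receptor (0.4-0.6 pmol/mg), 20-40 µg protein, with 0.5 nM [³⁵S]GTPγS, 10 µM GDP final, 1% DMSO, in 20 mM Hepes pH 7.4, 100 mM NaCl, 10 mM MgCl₂; 1 h room temperature. Agonist curves (seven concentrations, 0.32-32 000 nM) ± one test concentration (µ 3-300, δ 1-50, κ 50-300 nM). Filtration over GF/B, scintillation counting; Ke as mean ± SE, ≥3 experiments.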

Chain of Mu-type opioid receptor (Homo sapiens) (P35372 whole entry): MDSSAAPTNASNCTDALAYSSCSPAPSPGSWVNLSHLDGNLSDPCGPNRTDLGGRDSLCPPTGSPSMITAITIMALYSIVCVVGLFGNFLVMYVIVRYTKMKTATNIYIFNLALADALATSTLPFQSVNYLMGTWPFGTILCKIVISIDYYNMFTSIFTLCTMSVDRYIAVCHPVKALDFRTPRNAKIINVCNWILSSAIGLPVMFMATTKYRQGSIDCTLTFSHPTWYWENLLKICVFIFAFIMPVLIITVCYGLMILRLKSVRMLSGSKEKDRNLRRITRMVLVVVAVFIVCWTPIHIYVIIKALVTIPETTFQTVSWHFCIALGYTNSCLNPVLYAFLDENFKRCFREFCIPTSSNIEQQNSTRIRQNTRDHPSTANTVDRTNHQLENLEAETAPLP

SMILES | Ke [nM]
C[C@H]1CN(CCCc2ccccc2)[C@@H]2C[C@@H](NC(=O)C3(c4cccc5ccccc45)CCCC3)C[C@@]1(c1cccc(O)c1)C2 | 27.2
CCC(CC)(C(=O)N[C@@H]1C[C@@H]2C[C@](c3cccc(O)c3)(C1)[C@@H](C)CN2CCCc1ccccc1)c1ccccc1 | 11.7

Second part, the compound after the results:

Ke [nM] | SMILES
8.7 | CC1CN(CCCc2ccccc2)[C@@H]2C[C@@H](NC(=O)C3(c4ccccc4)CCCC3)C[C@@]1(c1cccc(O)c1)C2 (single isomer, unassigned; (+))
9.6 | C[C@@H](C(=O)N[C@@H]1C[C@@H]2C[C@](c3cccc(O)c3)(C1)[C@@H](C)CN2CCCc1ccccc1)c1ccccc1

These compounds were tested against T1, Delta-type opioid receptor (assay: Antagonist activity at human cloned delta opioid receptor expressed in CHO cells assessed as inhibition of DPDPE-stimulated [35S]GTP-gamma-S binding in presence of 10 uM GDP).
Format: functional, cell-based
In short: as §1

SMILES | Ke [nM]
C[C@H]1CN(CCCc2ccccc2)[C@@H]2C[C@@H](NC(=O)C3(c4cccc5ccccc45)CCCC3)C[C@@]1(c1cccc(O)c1)C2 | 1.42
CCC(CC)(C(=O)N[C@@H]1C[C@@H]2C[C@](c3cccc(O)c3)(C1)[C@@H](C)CN2CCCc1ccccc1)c1ccccc1 | 0.2

The remaining lines, values ahead:

Ke [nM] | SMILES
0.15 | CC1CN(CCCc2ccccc2)[C@@H]2C[C@@H](NC(=O)C3(c4ccccc4)CCCC3)C[C@@]1(c1cccc(O)c1)C2 (single isomer, unassigned; (+))
0.14 | C[C@@H](C(=O)N[C@@H]1C[C@@H]2C[C@](c3cccc(O)c3)(C1)[C@@H](C)CN2CCCc1ccccc1)c1ccccc1

The compounds below were run against Kappa-type opioid receptor (Homo sapiens) (UniProt P41145) (assay: Antagonist activity at human cloned kappa opioid receptor expressed in CHO cells assessed as inhibition of U69593-stimulated [35S]GTPgammaS binding in presence of 10 uM GDP).
Format: functional, cell-based
In short: as §1

Chain of Kappa-type opioid receptor (Homo sapiens) (P41145 whole entry): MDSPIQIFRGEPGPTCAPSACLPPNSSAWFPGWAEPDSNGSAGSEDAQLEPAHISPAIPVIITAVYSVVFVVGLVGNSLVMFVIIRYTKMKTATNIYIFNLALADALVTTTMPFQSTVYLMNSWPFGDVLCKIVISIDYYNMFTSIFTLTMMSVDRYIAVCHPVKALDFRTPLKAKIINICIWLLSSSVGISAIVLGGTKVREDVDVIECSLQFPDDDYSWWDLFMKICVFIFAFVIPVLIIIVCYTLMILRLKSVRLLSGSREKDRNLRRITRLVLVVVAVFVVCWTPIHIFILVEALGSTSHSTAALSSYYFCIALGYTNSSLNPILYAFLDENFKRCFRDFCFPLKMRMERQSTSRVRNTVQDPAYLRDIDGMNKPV

SMILES | Ke [nM]
C[C@H]1CN(CCCc2ccccc2)[C@@H]2C[C@@H](NC(=O)C3(c4cccc5ccccc45)CCCC3)C[C@@]1(c1cccc(O)c1)C2 | 43.6
CCC(CC)(C(=O)N[C@@H]1C[C@@H]2C[C@](c3cccc(O)c3)(C1)[C@@H](C)CN2CCCc1ccccc1)c1ccccc1 | 14.6

Now from value to compound:

Ke [nM] | SMILES
17.9 | CC1CN(CCCc2ccccc2)[C@@H]2C[C@@H](NC(=O)C3(c4ccccc4)CCCC3)C[C@@]1(c1cccc(O)c1)C2 (single isomer, unassigned; (+))
8.1 | C[C@@H](C(=O)N[C@@H]1C[C@@H]2C[C@](c3cccc(O)c3)(C1)[C@@H](C)CN2CCCc1ccccc1)c1ccccc1

What follows are compounds tested against Opioid receptors; mu & delta (Homo sapiens) (UniProt P41143+P35372) (assay: Selectivity for human cloned delta opioid receptor over mu opioid receptor).
Format: protein assay
In short: (§2)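 Ratios of Ke values from [³⁵S]GTPγS antagonism assays at cloned human µ, δ and κ receptors in CHO membranes, each run with 10 µM GDP final against DAMGO, DPDPE or U69593 agonist curves.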

Chain of Opioid receptors; mu & delta (Homo sapiens) (P35372 whole entry, looked up): as the sequence (P35372 whole entry) above
Chain of Opioid receptors; mu & delta (Homo sapiens) (P41143 whole entry, looked up): as the sequence (P41143 whole entry) above

SMILES | Ratio Ke
C[C@H]1CN(CCCc2ccccc2)[C@@H]2C[C@@H](NC(=O)C3(c4cccc5ccccc45)CCCC3)C[C@@]1(c1cccc(O)c1)C2 | 19
CCC(CC)(C(=O)N[C@@H]1C[C@@H]2C[C@](c3cccc(O)c3)(C1)[C@@H](C)CN2CCCc1ccccc1)c1ccccc1 | 59
C=CCN(CC=C)[C@@H](Cc1ccc(O)cc1)C(=O)NC(C)(C)C(=O)NC(C)(C)C(=O)N[C@@H](Cc1ccccc1)C(=O)N[C@@H](CC(C)C)C(=O)O ({Tyr(Nα,Nα-allyl2)}-[Aib][Aib]FL-OH) | 5.3

Next, values leading:

Ratio Ke | SMILES
58 | CC1CN(CCCc2ccccc2)[C@@H]2C[C@@H](NC(=O)C3(c4ccccc4)CCCC3)C[C@@]1(c1cccc(O)c1)C2 (single isomer, unassigned; (+))
69 | C[C@@H](C(=O)N[C@@H]1C[C@@H]2C[C@](c3cccc(O)c3)(C1)[C@@H](C)CN2CCCc1ccccc1)c1ccccc1

Each compound was assayed against Opioid receptors; delta & kappa (Homo sapiens) (UniProt P41145+P41143) (assay: Selectivity for human cloned delta opioid receptor over kappa opioid receptor).
Format: protein assay
In short: as §2

Chain of Opioid receptors; delta & kappa (Homo sapiens) (P41143 whole entry, looked up): as the sequence (P41143 whole entry) above
Chain of Opioid receptors; delta & kappa (Homo sapiens) (P41145 whole entry, looked up): as the sequence (P41145 whole entry) above

SMILES | Ratio Ke
C[C@H]1CN(CCCc2ccccc2)[C@@H]2C[C@@H](NC(=O)C3(c4cccc5ccccc45)CCCC3)C[C@@]1(c1cccc(O)c1)C2 | 31
CCC(CC)(C(=O)N[C@@H]1C[C@@H]2C[C@](c3cccc(O)c3)(C1)[C@@H](C)CN2CCCc1ccccc1)c1ccccc1 | 74
C=CCN(CC=C)[C@@H](Cc1ccc(O)cc1)C(=O)NC(C)(C)C(=O)NC(C)(C)C(=O)N[C@@H](Cc1ccccc1)C(=O)N[C@@H](CC(C)C)C(=O)O ({Tyr(Nα,Nα-allyl2)}-[Aib][Aib]FL-OH) | 43

Next, values leading:

Ratio Ke | SMILES
119 | CC1CN(CCCc2ccccc2)[C@@H]2C[C@@H](NC(=O)C3(c4ccccc4)CCCC3)C[C@@]1(c1cccc(O)c1)C2 (single isomer, unassigned; (+))
58 | C[C@@H](C(=O)N[C@@H]1C[C@@H]2C[C@](c3cccc(O)c3)(C1)[C@@H](C)CN2CCCc1ccccc1)c1ccccc1

What follows are compounds tested against T1, Delta-type opioid receptor (assay: Agonist activity at delta opioid receptor at 31.6 uM).
Format: functional

SMILES | Activity
C[C@H]1CN(CCCc2ccccc2)[C@@H]2C[C@@H](NC(=O)C3(c4cccc5ccccc45)CCCC3)C[C@@]1(c1cccc(O)c1)C2 | inactive
CCC(CC)(C(=O)N[C@@H]1C[C@@H]2C[C@](c3cccc(O)c3)(C1)[C@@H](C)CN2CCCc1ccccc1)c1ccccc1 | inactive
C=CCN(CC=C)[C@@H](Cc1ccc(O)cc1)C(=O)NC(C)(C)C(=O)NC(C)(C)C(=O)N[C@@H](Cc1ccccc1)C(=O)N[C@@H](CC(C)C)C(=O)O ({Tyr(Nα,Nα-allyl2)}-[Aib][Aib]FL-OH) | inactive

Next, values leading:

Activity | SMILES
inactive | CC1CN(CCCc2ccccc2)[C@@H]2C[C@@H](NC(=O)C3(c4ccccc4)CCCC3)C[C@@]1(c1cccc(O)c1)C2 (single isomer, unassigned; (+))
inactive | C[C@@H](C(=O)N[C@@H]1C[C@@H]2C[C@](c3cccc(O)c3)(C1)[C@@H](C)CN2CCCc1ccccc1)c1ccccc1

What follows are compounds tested against Mu-type opioid receptor (Homo sapiens) (UniProt P35372) (assay: Intrinsic activity at mu opioid receptor in presence of 1 uM GDP).
Format: functional

SMILES | Activity
C[C@H]1CN(CCCc2ccccc2)[C@@H]2C[C@@H](NC(=O)C3(c4cccc5ccccc45)CCCC3)C[C@@]1(c1cccc(O)c1)C2 | inactive
CCC(CC)(C(=O)N[C@@H]1C[C@@H]2C[C@](c3cccc(O)c3)(C1)[C@@H](C)CN2CCCc1ccccc1)c1ccccc1 | inactive
C=CCN(CC=C)[C@@H](Cc1ccc(O)cc1)C(=O)NC(C)(C)C(=O)NC(C)(C)C(=O)N[C@@H](Cc1ccccc1)C(=O)N[C@@H](CC(C)C)C(=O)O ({Tyr(Nα,Nα-allyl2)}-[Aib][Aib]FL-OH) | inactive

The remaining lines, values ahead:

Activity | SMILES
inactive | CC1CN(CCCc2ccccc2)[C@@H]2C[C@@H](NC(=O)C3(c4ccccc4)CCCC3)C[C@@]1(c1cccc(O)c1)C2 (single isomer, unassigned; (+))
inactive | C[C@@H](C(=O)N[C@@H]1C[C@@H]2C[C@](c3cccc(O)c3)(C1)[C@@H](C)CN2CCCc1ccccc1)c1ccccc1

The compounds below were run against Kappa-type opioid receptor (Homo sapiens) (UniProt P41145) (assay: Intrinsic activity at kappa opioid receptor in presence of 1 uM GDP).
Format: functional

SMILES | Activity
C[C@H]1CN(CCCc2ccccc2)[C@@H]2C[C@@H](NC(=O)C3(c4cccc5ccccc45)CCCC3)C[C@@]1(c1cccc(O)c1)C2 | inactive
CCC(CC)(C(=O)N[C@@H]1C[C@@H]2C[C@](c3cccc(O)c3)(C1)[C@@H](C)CN2CCCc1ccccc1)c1ccccc1 | inactive
C=CCN(CC=C)[C@@H](Cc1ccc(O)cc1)C(=O)NC(C)(C)C(=O)NC(C)(C)C(=O)N[C@@H](Cc1ccccc1)C(=O)N[C@@H](CC(C)C)C(=O)O ({Tyr(Nα,Nα-allyl2)}-[Aib][Aib]FL-OH) | inactive

Other lines, results leading:

Activity | SMILES
inactive | CC1CN(CCCc2ccccc2)[C@@H]2C[C@@H](NC(=O)C3(c4ccccc4)CCCC3)C[C@@]1(c1cccc(O)c1)C2 (single isomer, unassigned; (+))
inactive | C[C@@H](C(=O)N[C@@H]1C[C@@H]2C[C@](c3cccc(O)c3)(C1)[C@@H](C)CN2CCCc1ccccc1)c1ccccc1

These compounds were tested against T1, Delta-type opioid receptor (assay: Inverse agonist activity at human cloned delta opioid receptor expressed in CHO cells assessed as […] [35S]GTP-gamma-S binding in presence of 1 uM GDP).
Format: functional, cell-based

SMILES | IC50 [nM]
C[C@H]1CN(CCCc2ccccc2)[C@@H]2C[C@@H](NC(=O)C3(c4cccc5ccccc45)CCCC3)C[C@@]1(c1cccc(O)c1)C2 | 16
CCC(CC)(C(=O)N[C@@H]1C[C@@H]2C[C@](c3cccc(O)c3)(C1)[C@@H](C)CN2CCCc1ccccc1)c1ccccc1 | 1.8
C=CCN(CC=C)[C@@H](Cc1ccc(O)cc1)C(=O)NC(C)(C)C(=O)NC(C)(C)C(=O)N[C@@H](Cc1ccccc1)C(=O)N[C@@H](CC(C)C)C(=O)O ({Tyr(Nα,Nα-allyl2)}-[Aib][Aib]FL-OH) | 83

Continued by falling IC50, values first:

IC50 [nM] | SMILES
1.8 | CC1CN(CCCc2ccccc2)[C@@H]2C[C@@H](NC(=O)C3(c4ccccc4)CCCC3)C[C@@]1(c1cccc(O)c1)C2 (single isomer, unassigned; (+))
0.15 | C[C@@H](C(=O)N[C@@H]1C[C@@H]2C[C@](c3cccc(O)c3)(C1)[C@@H](C)CN2CCCc1ccccc1)c1ccccc1

Reference: ChEMBL document CHEMBL1146887 (J Med Chem, 2006)
